ChEMBL document CHEMBL4118021, “Studies of TAK1-centered polypharmacology with novel covalent TAK1 inhibitors” (Bioorg Med Chem, 2017)

Columns and labels:
[1] = target: T1, Serine/threonine-protein kinase TAO1 (Homo sapiens) (UniProt Q7L7X3); test: Inhibition of TAO1 in human SKCO1 cells at 1 uM after 4 hrs using biotin labeled DIKAGNILLTEPGQVK probe by mass-spectrometric analysis relative to control; format: cell-based
T1 sequence (whole entry): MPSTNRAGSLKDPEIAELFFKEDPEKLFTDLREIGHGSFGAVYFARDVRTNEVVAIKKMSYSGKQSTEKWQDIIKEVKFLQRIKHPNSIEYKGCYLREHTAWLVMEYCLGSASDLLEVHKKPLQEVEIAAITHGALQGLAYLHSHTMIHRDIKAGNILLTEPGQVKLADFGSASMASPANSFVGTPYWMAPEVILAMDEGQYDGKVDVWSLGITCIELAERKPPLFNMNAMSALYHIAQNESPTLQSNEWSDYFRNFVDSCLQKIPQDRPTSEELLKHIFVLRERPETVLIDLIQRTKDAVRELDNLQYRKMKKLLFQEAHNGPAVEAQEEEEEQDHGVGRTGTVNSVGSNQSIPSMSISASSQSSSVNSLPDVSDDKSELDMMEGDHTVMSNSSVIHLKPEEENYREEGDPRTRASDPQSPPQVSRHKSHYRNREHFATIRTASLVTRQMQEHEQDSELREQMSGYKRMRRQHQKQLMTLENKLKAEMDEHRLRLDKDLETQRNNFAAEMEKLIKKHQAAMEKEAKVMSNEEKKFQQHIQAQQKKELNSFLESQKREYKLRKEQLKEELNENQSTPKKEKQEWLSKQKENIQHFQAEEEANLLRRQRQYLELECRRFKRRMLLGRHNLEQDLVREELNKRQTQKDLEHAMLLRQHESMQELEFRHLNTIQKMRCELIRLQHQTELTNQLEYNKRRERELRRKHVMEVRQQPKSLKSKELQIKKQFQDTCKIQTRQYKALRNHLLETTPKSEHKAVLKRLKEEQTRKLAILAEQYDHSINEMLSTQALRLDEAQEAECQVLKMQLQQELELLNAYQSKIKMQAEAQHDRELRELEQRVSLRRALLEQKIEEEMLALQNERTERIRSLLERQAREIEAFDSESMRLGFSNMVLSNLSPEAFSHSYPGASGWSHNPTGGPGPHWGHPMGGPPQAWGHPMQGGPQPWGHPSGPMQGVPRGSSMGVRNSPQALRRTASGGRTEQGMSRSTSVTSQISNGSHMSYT
Method in brief: (§1)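 Live SK-CO-1 cells exposed to compound at 1 μM or DMSO for 4 h (KiNativ). Lysates then labeled with lysine-reactive ATP/ADP-biotin probe, and probe-labeled kinase peptides quantified by mass spectrometry. Percent inhibition of probe-dependent recovery calculated relative to DMSO-treated cells.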

[2] = target: Serine/threonine-protein kinase VRK2 (Homo sapiens) (UniProt Q86Y07); test: Inhibition of VRK2 in human SKCO1 cells at 1 uM after 4 hrs using biotin labeled MLDVLEYIHENEYVHGDIKAANLLLYK probe by mass-spectrometric analysis relative to control; format: cell-based; method in brief: as §1
[3] = target: Tyrosine-protein kinase CSK (Homo sapiens) (UniProt P41240); test: Inhibition of CSK in human SKCO1 cells at 1 uM after 4 hrs using biotin labeled VSDFGLTKEASSTQDTGKLPVK probe by mass-spectrometric analysis relative to control; format: cell-based
[4] = target: Mitogen-activated protein kinase kinase kinase 1 (Homo sapiens) (UniProt Q13233); test: Inhibition of MAP3K1 in human SKCO1 cells at 1 uM after 4 hrs using biotin labeled DVKGANLLIDSTGQR probe by mass-spectrometric analysis relative to control; format: cell-based
[5] = target: Glycogen synthase kinase-3 beta (Homo sapiens) (UniProt P49841); test: Inhibition of GSK3B in human SKCO1 cells at 1 uM after 4 hrs using biotin labeled DIKPQNLLLDPDTAVLK probe by mass-spectrometric analysis relative to control; format: cell-based
[6] = target: RAF proto-oncogene serine/threonine-protein kinase (Homo sapiens) (UniProt P04049); test: Inhibition of RAF1 in human SKCO1 cells at 1 uM after 4 hrs using biotin labeled DMKSNNIFLHEGLTVK probe by mass-spectrometric analysis relative to control; format: cell-based; method in brief: as §1
[7] = target: Aurora kinase B (Homo sapiens) (UniProt Q96GD4); test: Inhibition of AurB in human SKCO1 cells at 1 uM after 4 hrs using biotin labeled SHFIVALKVLFK probe by mass-spectrometric analysis relative to control; format: cell-based
[8] = target: Aurora kinase A (Homo sapiens) (UniProt O14965); test: Inhibition of AurA in human SKCO1 cells at 1 uM after 4 hrs using biotin labeled GKFGNVYLAR probe by mass-spectrometric analysis relative to control; details: pooled result: one value given for 3 cell lines, strains, targets or settings
[9] = target: Ribosomal protein S6 kinase (Homo sapiens) (UniProt P51812+Q9UBS0+O75676+Q15349+O75582+P23443+Q9UK32+Q15418); test: Inhibition of p70S6K in human SKCO1 cells at 1 uM after 4 hrs using biotin labeled DLKPENIMLNHQGHVK probe by mass-spectrometric analysis relative to control; format: cell-based; method in brief: as §1

Serine/threonine-protein kinase VRK2 (Homo sapiens), sequence (Q86Y07 whole entry): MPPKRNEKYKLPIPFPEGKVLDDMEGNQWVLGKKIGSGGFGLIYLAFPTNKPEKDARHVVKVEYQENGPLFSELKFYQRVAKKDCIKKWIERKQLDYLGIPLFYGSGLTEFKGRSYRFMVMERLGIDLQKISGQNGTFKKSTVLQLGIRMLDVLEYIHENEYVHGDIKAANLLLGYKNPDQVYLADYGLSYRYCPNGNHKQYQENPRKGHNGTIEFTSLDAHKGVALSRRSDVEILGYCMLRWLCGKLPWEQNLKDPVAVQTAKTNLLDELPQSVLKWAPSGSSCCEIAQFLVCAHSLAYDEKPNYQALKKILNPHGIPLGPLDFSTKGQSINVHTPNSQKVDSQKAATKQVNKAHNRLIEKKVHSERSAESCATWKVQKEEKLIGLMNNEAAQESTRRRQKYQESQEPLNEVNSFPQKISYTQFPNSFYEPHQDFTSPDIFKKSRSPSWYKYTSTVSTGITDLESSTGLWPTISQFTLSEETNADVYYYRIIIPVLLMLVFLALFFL
Glycogen synthase kinase-3 beta (Homo sapiens), sequence (P49841 whole entry, looked up): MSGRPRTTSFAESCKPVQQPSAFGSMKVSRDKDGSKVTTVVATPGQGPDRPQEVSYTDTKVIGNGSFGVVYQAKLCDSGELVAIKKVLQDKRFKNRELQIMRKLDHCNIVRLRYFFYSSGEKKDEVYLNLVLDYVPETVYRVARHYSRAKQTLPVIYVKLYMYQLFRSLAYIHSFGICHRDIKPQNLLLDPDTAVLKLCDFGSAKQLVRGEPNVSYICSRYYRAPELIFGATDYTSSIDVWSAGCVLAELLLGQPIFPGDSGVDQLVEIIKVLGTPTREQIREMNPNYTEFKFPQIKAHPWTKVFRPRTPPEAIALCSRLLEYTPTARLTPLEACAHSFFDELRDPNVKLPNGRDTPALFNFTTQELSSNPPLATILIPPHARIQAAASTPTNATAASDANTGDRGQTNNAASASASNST
RAF proto-oncogene serine/threonine-protein kinase (Homo sapiens), sequence (P04049 whole entry): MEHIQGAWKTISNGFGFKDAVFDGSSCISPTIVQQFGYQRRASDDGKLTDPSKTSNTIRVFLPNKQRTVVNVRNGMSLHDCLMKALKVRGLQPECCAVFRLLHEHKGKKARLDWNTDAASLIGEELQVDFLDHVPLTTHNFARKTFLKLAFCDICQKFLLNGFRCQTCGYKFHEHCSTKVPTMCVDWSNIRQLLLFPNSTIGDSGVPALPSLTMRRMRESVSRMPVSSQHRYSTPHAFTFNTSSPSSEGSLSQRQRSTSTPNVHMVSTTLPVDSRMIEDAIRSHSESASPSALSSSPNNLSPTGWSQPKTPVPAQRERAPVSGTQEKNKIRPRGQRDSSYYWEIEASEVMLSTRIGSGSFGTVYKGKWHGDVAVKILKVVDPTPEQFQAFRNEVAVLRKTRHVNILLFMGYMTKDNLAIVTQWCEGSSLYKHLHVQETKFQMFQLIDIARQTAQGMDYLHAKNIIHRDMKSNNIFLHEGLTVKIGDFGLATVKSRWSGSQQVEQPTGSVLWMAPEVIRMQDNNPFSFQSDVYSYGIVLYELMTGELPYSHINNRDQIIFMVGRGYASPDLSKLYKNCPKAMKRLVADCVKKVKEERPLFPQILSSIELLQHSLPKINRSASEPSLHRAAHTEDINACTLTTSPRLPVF
Aurora kinase B (Homo sapiens), sequence (Q96GD4 whole entry): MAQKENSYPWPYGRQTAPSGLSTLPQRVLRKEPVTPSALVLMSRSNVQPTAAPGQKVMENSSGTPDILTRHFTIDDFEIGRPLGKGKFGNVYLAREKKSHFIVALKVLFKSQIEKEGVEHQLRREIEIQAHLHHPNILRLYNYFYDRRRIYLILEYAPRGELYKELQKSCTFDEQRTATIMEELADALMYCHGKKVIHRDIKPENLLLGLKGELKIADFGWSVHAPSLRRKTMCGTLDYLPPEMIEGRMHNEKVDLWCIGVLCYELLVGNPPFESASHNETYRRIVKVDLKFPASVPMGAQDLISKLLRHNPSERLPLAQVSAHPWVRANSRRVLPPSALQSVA
Mitogen-activated protein kinase kinase kinase 1 (Homo sapiens), sequence (Q13233 whole entry): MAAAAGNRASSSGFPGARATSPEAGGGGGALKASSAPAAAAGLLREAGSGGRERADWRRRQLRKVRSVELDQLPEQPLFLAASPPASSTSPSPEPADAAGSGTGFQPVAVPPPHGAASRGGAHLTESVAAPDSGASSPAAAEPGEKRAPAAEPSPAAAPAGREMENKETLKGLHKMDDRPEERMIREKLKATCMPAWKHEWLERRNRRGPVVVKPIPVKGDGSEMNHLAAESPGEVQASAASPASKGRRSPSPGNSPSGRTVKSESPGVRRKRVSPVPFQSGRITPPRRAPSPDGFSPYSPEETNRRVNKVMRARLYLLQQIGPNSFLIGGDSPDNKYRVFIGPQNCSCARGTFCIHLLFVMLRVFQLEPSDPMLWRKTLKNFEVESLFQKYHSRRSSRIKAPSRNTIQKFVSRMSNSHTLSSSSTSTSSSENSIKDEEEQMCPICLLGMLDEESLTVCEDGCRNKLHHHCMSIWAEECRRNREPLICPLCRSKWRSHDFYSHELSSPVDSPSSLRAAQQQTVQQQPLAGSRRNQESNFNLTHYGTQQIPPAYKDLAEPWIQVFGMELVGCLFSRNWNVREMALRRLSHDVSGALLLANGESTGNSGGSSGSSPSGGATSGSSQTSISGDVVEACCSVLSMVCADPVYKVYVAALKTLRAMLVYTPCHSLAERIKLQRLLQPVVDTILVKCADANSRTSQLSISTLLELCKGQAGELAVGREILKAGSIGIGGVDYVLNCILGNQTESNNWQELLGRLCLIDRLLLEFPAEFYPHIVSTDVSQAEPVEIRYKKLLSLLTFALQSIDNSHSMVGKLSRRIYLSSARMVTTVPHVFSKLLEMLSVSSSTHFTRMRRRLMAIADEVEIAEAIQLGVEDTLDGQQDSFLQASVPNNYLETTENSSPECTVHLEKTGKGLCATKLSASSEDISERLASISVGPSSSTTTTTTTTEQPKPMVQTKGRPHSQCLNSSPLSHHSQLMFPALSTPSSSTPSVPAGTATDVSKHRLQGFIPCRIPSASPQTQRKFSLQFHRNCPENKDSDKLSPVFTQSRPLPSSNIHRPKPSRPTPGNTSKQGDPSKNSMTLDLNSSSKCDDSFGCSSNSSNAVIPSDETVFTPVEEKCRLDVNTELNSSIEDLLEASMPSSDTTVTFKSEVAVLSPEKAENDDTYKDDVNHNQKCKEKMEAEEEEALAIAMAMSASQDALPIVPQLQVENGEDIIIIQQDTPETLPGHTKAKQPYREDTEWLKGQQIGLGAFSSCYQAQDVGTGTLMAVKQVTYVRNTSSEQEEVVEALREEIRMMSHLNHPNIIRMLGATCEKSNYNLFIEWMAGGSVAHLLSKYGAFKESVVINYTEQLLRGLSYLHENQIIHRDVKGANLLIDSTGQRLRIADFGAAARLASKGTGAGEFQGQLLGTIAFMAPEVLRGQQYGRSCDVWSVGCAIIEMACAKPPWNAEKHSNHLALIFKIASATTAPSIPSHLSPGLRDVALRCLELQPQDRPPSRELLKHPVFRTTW
Aurora kinase A (Homo sapiens), sequence (O14965 whole entry, looked up): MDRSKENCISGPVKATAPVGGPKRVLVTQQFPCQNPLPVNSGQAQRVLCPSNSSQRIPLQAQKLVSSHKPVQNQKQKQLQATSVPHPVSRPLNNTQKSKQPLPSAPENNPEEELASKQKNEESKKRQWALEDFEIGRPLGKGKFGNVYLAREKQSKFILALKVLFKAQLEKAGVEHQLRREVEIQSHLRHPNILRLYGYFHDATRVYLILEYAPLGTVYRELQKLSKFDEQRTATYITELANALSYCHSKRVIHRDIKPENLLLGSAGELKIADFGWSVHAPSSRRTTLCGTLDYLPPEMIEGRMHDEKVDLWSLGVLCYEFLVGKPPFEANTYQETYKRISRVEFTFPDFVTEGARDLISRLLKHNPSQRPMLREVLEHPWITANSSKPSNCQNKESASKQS
Tyrosine-protein kinase CSK (Homo sapiens), sequence (P41240 2-450 limits assumed): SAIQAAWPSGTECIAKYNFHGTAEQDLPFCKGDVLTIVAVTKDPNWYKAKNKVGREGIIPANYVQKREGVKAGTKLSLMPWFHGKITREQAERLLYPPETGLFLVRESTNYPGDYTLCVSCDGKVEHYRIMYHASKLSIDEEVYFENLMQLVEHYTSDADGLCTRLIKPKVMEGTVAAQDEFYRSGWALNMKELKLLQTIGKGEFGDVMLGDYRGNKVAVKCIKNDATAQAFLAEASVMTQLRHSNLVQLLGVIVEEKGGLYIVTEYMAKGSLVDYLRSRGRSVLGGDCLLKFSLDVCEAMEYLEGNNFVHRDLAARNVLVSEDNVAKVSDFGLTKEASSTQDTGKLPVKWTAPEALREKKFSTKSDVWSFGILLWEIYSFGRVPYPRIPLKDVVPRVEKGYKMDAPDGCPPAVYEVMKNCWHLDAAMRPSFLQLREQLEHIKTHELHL

| Structure (SMILES) | inhibition [1] | inhibition [2] | inhibition [3] | inhibition [4] | inhibition [5] | inhibition [6] | inhibition [7] | inhibition [8] | inhibition [9] |
| --- | --- | --- | --- | --- | --- | --- | --- | --- | --- |
| C=CC(=O)Nc1ccccc1Nc1nc(Nc2ccc(N3CCN(C)CC3)cc2)ncc1Cl | 13.1% | 10.3% | -0.8% | 78.5% | -6.6% | 65.6% | 94.4% | 95.1% | 16.3% |
| COc1cc(O)c2c(c1)/C=C/C[C@H](O)[C@H](O)C(=O)/C=C\C[C@H](C)OC2=O | 39.4% | 20.4% | -1.8% | 51.4% | 3% | 66.4% | 58.1% | 55.7% | 45.5% |
| C=CC(=O)Nc1ccccc1Oc1nc(Nc2cnn(CCOC)c2)ncc1Cl | 9.6% | 3.6% | 5.2% | 59.7% | 17% | 6.3% | 65.4% | 57.9% | 14.3% |
